mABHD4 FP: ABHD4 (mouse) inhibition, primary FP screen; Q8VD66; purified mABHD4, FP-Rh probe fluorescence polarization; inhibition, % at 8.92 µM; 370,000 compounds, 0.54% hits;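 active = inhibition exceeding the mean over every tested compound plus 3 SD, cut at about 30% in these data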;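 note: 0% = plate median of compound wells and 100% = S159A mutant with DMSO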
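Material: mouse ABHD4 enzyme, wild type; Benchmarks: S159A mutant high control, sample median low control; Buffer or medium: HEPES pH 7.0, NaCl, Pluronic buffer; Signal: fluorescence polarization; Read-out: percent inhibition of probe binding, normalized to plate controls; Timing: pre-incubation 45 min, probe exposure 60 min, at 25 °C; Dosing: 8.92 µM, single dose.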
TCR-CD3 inh: blocks the human TCR-CD3 interaction; TAMRA-labeled TCR probe fluorescence, biochemical; inhibition, % at 9.4 µM; 360,000 compounds, 0.37% hits; AID 651800; in the data active = inhibition above about 19%;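 note: recombinant mutant TCR 2C K166C tagged with TAMRA read by polarization; 0% = receptor in buffer alone and 100% = receptor with positive control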
HTRA1 inh: inhibitors of human serine peptidase HTRA1; recombinant HTRA1, FP-rhodamine activity-based probe, fluorescence polarization; AID 504803; 340,000 compounds, 0.5% hits; inhibition, % at 5.96 µM; Q92743; in the data active = inhibition above about 36%;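 note: 0% = enzyme with DMSO and 100% = wells lacking enzyme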
rCAG binder: r(CAG) repeat RNA binding; TO-PRO-1 dye displacement fluorescence; inhibition, % at 3 µM; AID 651821; 370,000 compounds, 1.3% hits;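 active = inhibition above the plate cutoff, the mean of all test compounds on that plate plus 3 SD, cut at about 35% in these data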;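 note: 0% = DMSO alone and 100% = 100 µM mitoxantrone as full dye displacement; higher means more dye released from RNA so lower well fluorescence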
SIAE inh: human SIAE inhibition, primary screen; Q9HAT2; SIAE FP-Rh probe binding, fluorescence polarization; inhibition, % at 9.66 µM; 370,000 compounds, 0.69% hits; AID 1053197;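 active = inhibition above a cutoff: mean of compounds within the control limits plus 3 SD of those, cut at about 17% in these data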;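 note: 0% = plate median of compound wells and 100% = probe without SIAE protein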
Target sequence (Q9HAT2 whole entry, looked up): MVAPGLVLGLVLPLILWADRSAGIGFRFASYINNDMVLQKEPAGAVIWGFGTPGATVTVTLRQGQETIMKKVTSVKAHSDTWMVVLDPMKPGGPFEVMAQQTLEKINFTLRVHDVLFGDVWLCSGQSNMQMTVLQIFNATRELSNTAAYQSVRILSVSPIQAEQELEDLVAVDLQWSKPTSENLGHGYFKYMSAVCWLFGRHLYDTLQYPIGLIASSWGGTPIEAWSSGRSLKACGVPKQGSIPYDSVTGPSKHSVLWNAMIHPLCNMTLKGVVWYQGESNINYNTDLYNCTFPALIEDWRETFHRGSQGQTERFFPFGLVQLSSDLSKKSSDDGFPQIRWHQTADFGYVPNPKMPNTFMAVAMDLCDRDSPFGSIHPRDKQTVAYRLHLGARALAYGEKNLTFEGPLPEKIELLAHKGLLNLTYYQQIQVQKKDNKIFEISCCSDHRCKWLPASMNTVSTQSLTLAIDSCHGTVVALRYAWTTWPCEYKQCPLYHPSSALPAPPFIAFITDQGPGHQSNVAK
rCAG binder conf: r(CAG) RNA repeat binding, confirmation; shares compounds with rCAG binder; TO-PRO-1 dye displacement fluorescence; inhibition, % at 3 µM; 4,300 compounds, 70% hits;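 active = inhibition above a per-plate cutoff, the mean inhibition of sample wells plus 3 SD, cut at about 35% in these data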;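 note: loss of TO-PRO-1 fluorescence as compound displaces dye from 1x1 AA loop RNA; 0% = DMSO only wells and 100% = 100 µM mitoxantrone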
dCAG dye counter: disrupts DNA CAG TO-PRO-1 complex, flagging rCAG hits; d(CAG) DNA oligo TO-PRO-1 dye displacement, fluorescence; shares compounds with rCAG binder; AID 652068; 4,300 compounds, 94% hits; inhibition, % at 3 µM;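 active = inhibition above its plate's cutoff, the mean test-well inhibition plus 3 SD, cut at about 4.8% in these data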;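 note: 0% = DNA dye mix with DMSO and 100% = 100 µM mitoxantrone; hits displace the dye from DNA and so lower well fluorescence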
Active calls of the source: *. Most compounds without a hit are left out; they make up all but 2.5% or so of the library.

Cc1ccc(S(=O)(=O)/N=C2/NC(=O)/C(=C/c3cc([N+](=O)[O-])ccc3O)S2)cc1 was read as mABHD4 FP 17, TCR-CD3 inh -12, HTRA1 inh -4, rCAG binder 88*, SIAE inh -32, rCAG binder conf 67* and dCAG dye counter 25*.
`O=C(O)c1ccc(CNS(=O)(=O)c2ccc(Oc3ccccc3Cl)cc2)cc1` gave mABHD4 FP -26, TCR-CD3 inh -6, HTRA1 inh -7, rCAG binder 39*, SIAE inh -4, rCAG binder conf 28 and dCAG dye counter 6.6*.
`CCC(COC)Oc1cc(NCc2ccccc2)c2ncn(C(C)C)c2c1` (centres undefined) gave mABHD4 FP 24, TCR-CD3 inh 5, HTRA1 inh 30, rCAG binder 0 and SIAE inh 5.
Screening CCCc1cc(=O)oc2cc(C)cc(OCC(=O)N[C@@H](CSCc3ccccc3)C(=O)O)c12 returned mABHD4 FP 0, TCR-CD3 inh 4, HTRA1 inh -8, rCAG binder 62*, SIAE inh -4, rCAG binder conf 50* and dCAG dye counter 13*.
Cc1ccc(Cc2nc3ccccc3n2C(CCc2ccccc2)c2nc3ccccc3[nH]2)cc1 (centres undefined) was read as mABHD4 FP -3, TCR-CD3 inh 5, rCAG binder 5 and SIAE inh -2.
Screening Cc1ccc(C2=NOC(=O)/C2=C\c2ccc(C)o2)cc1 returned mABHD4 FP 12, TCR-CD3 inh -9, HTRA1 inh 16, rCAG binder 37*, SIAE inh 8, rCAG binder conf 15 and dCAG dye counter 6.8*.
CC1CCN(C(=O)c2[nH]cnc2C(=O)N2CCN(C(=O)OC(C)(C)C)CC2)CC1 was read as mABHD4 FP 0, TCR-CD3 inh 5, HTRA1 inh 2, rCAG binder -6 and SIAE inh 0.
Screening Cc1ccc(NC(=O)c2ccccc2NS(=O)(=O)c2ccc(Cl)s2)cc1 returned mABHD4 FP -38, TCR-CD3 inh 3, HTRA1 inh -43, rCAG binder 85*, SIAE inh -10, rCAG binder conf 72* and dCAG dye counter 34*.
For COc1cc(NCCCCC(C)N)c2nccc(C)c2c1 (centres undefined) the results were mABHD4 FP 19, TCR-CD3 inh 4, HTRA1 inh 15, rCAG binder 13 and SIAE inh 9.
For Cc1ccc(S(=O)(=O)N2[C@@H](c3ccc(Br)cc3)C(C(=O)O)=CC[C@H]2c2cccs2)cc1 the results were mABHD4 FP 1, TCR-CD3 inh -3, HTRA1 inh -11, rCAG binder 74*, SIAE inh -3, rCAG binder conf 66* and dCAG dye counter 29*.
O=C(c1ccco1)[C@@H]1[C@@H]2C(=O)N(c3ccc(Br)cc3)C(=O)[C@@H]2C2c3ccccc3C=CN21 (some centres undefined) was read as mABHD4 FP -14, TCR-CD3 inh 8, HTRA1 inh -4, rCAG binder 38*, SIAE inh -16, rCAG binder conf 29 and dCAG dye counter 16*.
`CCOC(=O)C1CCCN(C(=O)c2cc(-c3ccncc3)nc3ccccc23)C1` (centres undefined) gave mABHD4 FP -1, TCR-CD3 inh 11, HTRA1 inh -1, rCAG binder -6 and SIAE inh 0.
`CCOc1ccc(NC(=O)Nc2nc(SCC)ns2)cc1` gave mABHD4 FP -4, TCR-CD3 inh 3, HTRA1 inh -21, rCAG binder 65*, SIAE inh 0, rCAG binder conf 31 and dCAG dye counter 18*.
Screening CCN(CC(=O)Nc1ccc(NC(C)=O)cc1)C(=O)CCCc1c[nH]c2ccccc12 returned mABHD4 FP -3, TCR-CD3 inh 3, HTRA1 inh -2, rCAG binder 1 and SIAE inh 14.
For Cc1cc(NS(=O)(=O)c2ccc(NC(=O)C(C)Oc3ccc(C(C)C)cc3)cc2)no1 (centres undefined) the results were mABHD4 FP -21, TCR-CD3 inh -5, HTRA1 inh -4, rCAG binder 47*, SIAE inh 2, rCAG binder conf 49* and dCAG dye counter 16*.
`CCOC(=O)C1=C(O)/C(=C/c2ccc(OCC(=O)O)c(OCC)c2)SC1=Nc1ccc(C)cc1` gave mABHD4 FP -26, TCR-CD3 inh -1, HTRA1 inh -24, rCAG binder 45*, SIAE inh -18, rCAG binder conf 68* and dCAG dye counter 25*.
Screening CC(=O)NC(c1cccs1)c1cc([N+](=O)[O-])c2cccnc2c1O (centres undefined) returned mABHD4 FP 21, TCR-CD3 inh -6, HTRA1 inh 30, rCAG binder 18 and SIAE inh 5.
Screening CCOC(=O)C1CCN(CC(O)COCc2ccccc2)CC1 (centres undefined) returned mABHD4 FP 12, TCR-CD3 inh 6, HTRA1 inh -2, rCAG binder -3 and SIAE inh 6.
For CCOC(=O)C1(C)CCCN(C(=O)c2cccc3ccccc23)C1 (centres undefined) the results were mABHD4 FP 3, TCR-CD3 inh -8, rCAG binder -2 and SIAE inh -1.
For O=C(O)CC/C(=N\Nc1ccc(S(=O)(=O)N2CCOCC2)cc1[N+](=O)[O-])c1cccs1 the results were mABHD4 FP 20, TCR-CD3 inh 1, HTRA1 inh 2, rCAG binder 56*, SIAE inh -1, rCAG binder conf 59* and dCAG dye counter 23*.
Screening COc1ccc(CN2C[C@@H](CO)O[C@@H](n3cnc4c(NCc5cc(OC)c(OC)c(OC)c5)ncnc43)C2)cc1 returned mABHD4 FP 0, TCR-CD3 inh 0, rCAG binder 2 and SIAE inh 2.
CC1=NCC(C)c2c1[nH]c1ccccc21 (centres undefined) was read as mABHD4 FP 4, TCR-CD3 inh -6, HTRA1 inh 0, rCAG binder 4 and SIAE inh -3.
`Cc1cc(C(F)(F)F)n(-c2nc(C(=O)NNS(=O)(=O)c3ccccc3[N+](=O)[O-])cs2)n1` gave mABHD4 FP 10, TCR-CD3 inh 3, HTRA1 inh -1, rCAG binder 45*, SIAE inh 2, rCAG binder conf 27 and dCAG dye counter 8.6*.
For Cc1cc(C)cc(NS(=O)(=O)c2ccc(NC(=O)C3CCCCC3C(=O)O)cc2)c1 (centres undefined) the results were mABHD4 FP 0, TCR-CD3 inh 2, HTRA1 inh -6, rCAG binder 36*, SIAE inh -1, rCAG binder conf 25 and dCAG dye counter 4.8*.
`CC1(C(=O)NS(=O)(=O)c2cccc(F)c2)CCN1C(=O)Cc1ccc(-c2ccccc2)cc1` (centres undefined) gave mABHD4 FP -3, TCR-CD3 inh 0, rCAG binder 51*, SIAE inh -8, rCAG binder conf 50* and dCAG dye counter 15*.
For S=c1[nH]nc(-c2cc(-c3ccccc3)n[nH]2)n1/N=C/C=C/c1ccco1 the results were mABHD4 FP 15, TCR-CD3 inh 16, rCAG binder 41*, SIAE inh 9, rCAG binder conf 51* and dCAG dye counter 24*.

Source: PubChem BioAssay
